The record followed here is ChEMBL document CHEMBL1123436, “Comparative toxicities and analgesic activities of three monomethylated analogues of acetaminophen” (J Med Chem, 1986).

Each structure is given as a SMILES string.

Assay [1] is filed under the species Mus musculus. The experiment in a line: Analgesic activity determined in mice using the Bradykinin-induced Writhing test. The assay is classed as functional. In short, it runs like this: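 Male CD1 mice (15–20 g), test drug given orally 15 min before bradykinin ip (4 μg in 0.2 mL sterile water), then a second bradykinin injection (0.2 μg/0.1 mL) 15 min later. Writhing was scored over the next 10 min, with control groups of 10 mice. ED50 was derived by log-probit analysis from at least five doses, with 95% limits.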
Background: Writhing tests count abdominal constrictions after an irritant is injected.

Assay [2] has as its system Mus musculus. The experiment in a line: (§1) Hepatotoxicity in Swiss-Webster Mice Caused by compound at 750 mg/kg (i.p.) dose. Type of assay: functional. To be noted: route intraperitoneal. In short, it runs like this: (§2)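 Male Swiss-Webster mice (20 g), groups of 10, were given a single ip dose of drug in saline with no pretreatment. Survivors were decapitated at 24 h and counted. Plasma ALT was measured, and liver sections (formalin-fixed, paraffin, H&E) were scored for necrosis severity in survivors. Values are means ± SE.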

Assay [3] concerns Mus musculus. The assay is described as §1. Type of assay: functional, organism-based. The arrangement: dose 750 mg/kg. In short, it runs like this:
as §2

Assay [4] in a line: (§3) Hepatotoxicity in Swiss-Webster Mice Caused by compound at 1000 mg/kg (i.p.) (phenobarbital pretreated animals)dose. The assay is classed as functional, Mus musculus. To be noted: route intraperitoneal. In short, it runs like this: (§4)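 Male Swiss-Webster mice (20 g), groups of 10. Sodium phenobarbital (80 mg/kg ip) was given 72, 60, 48 and 24 h before drug, then drug ip in saline. At 24 h: survivors counted, plasma ALT measured, and H&E liver sections scored for necrosis in survivors. Values are means ± SE.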

Assay [5] can be described thus: Hepatotoxicity in Swiss-Webster Mice Caused by compound at 1000 mg/kg (i.p.) (phenobarbital pretreated animals)dose; 5/10. To be noted: route intraperitoneal. The assay is classed as functional, Mus musculus. In short, it runs like this:
as §4

The test system of assay [6] is Mus musculus. The experiment in a line: Hepatotoxicity in Swiss-Webster Mice Caused by compound at 1000 mg/kg (i.p.) (cobaltous chloride pretreated animals)dose. The assay is classed as functional, organism-based. The arrangement: dose 1000 mg/kg. An outline of the steps:
(§5)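 Male Swiss-Webster mice (20 g), groups of 10. Cobaltous chloride (30 mg/kg ip) was given 48, 36, 24 and 12 h before drug, then drug ip in saline. At 24 h: survivors counted, plasma ALT measured, and H&E liver sections scored for necrosis in survivors. Values are means ± SE.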

For assay [7], the system named is Mus musculus. The experiment in a line: (§6) Hepatotoxicity in Swiss-Webster Mice Caused by compound at 1000 mg/kg (i.p.) dose. To be noted: route intraperitoneal. Type of assay: functional. In short, it runs like this:
as §2

Assay [8] has as its system Mus musculus. Described as §6. Type of assay: functional, organism-based. More on the design: dose 1000 mg/kg. In short, it runs like this:
as §2

In assay [9] the test system is Mus musculus. The experiment in a line: Hepatotoxicity in Swiss-Webster Mice Caused by compound at 1000 mg/kg (i.p.) dose; 8/10. To be noted: route intraperitoneal. Type of assay: functional. An outline of the steps: as §2
The test system of assay [10] is Mus musculus. The experiment in a line: Hepatotoxicity in Swiss-Webster Mice Caused by compound at 750 mg/kg (i.p.) dose; 10/10. The assay is classed as functional. To be noted: route intraperitoneal. In short, it runs like this: as §2
The subject of assay [11] is Mus musculus. The description is as §3. The assay is classed as functional, organism-based. More on the design: dose 1000 mg/kg. In short, it runs like this: as §4
The test system of assay [12] is Mus musculus. The experiment in a line: (§7) Hepatotoxicity in Swiss-Webster Mice Caused by compound at 1000 mg/kg (i.p.) (pipernonyl butoxide pretreated animals)dose. The assay is classed as functional, organism-based. More on the design: dose 1000 mg/kg. In short, it runs like this: (§8)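 Male Swiss-Webster mice (20 g), groups of 10. Piperonyl butoxide (neat, single 1360 mg/kg ip dose) was given 30 min before drug, then drug ip in saline. At 24 h: survivors counted, plasma ALT measured, and H&E liver sections scored for necrosis in survivors. Values are means ± SE.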

Assay [13] deals with Mus musculus. The experiment in a line: Hepatotoxicity in Swiss-Webster Mice Caused by compound at 1000 mg/kg (i.p.) (pipernonyl butoxide pretreated animals)dose; 10/10. To be noted: route intraperitoneal. Type of assay: functional. An outline of the steps:
as §8

Assay [14] can be described thus: Hepatotoxicity in Swiss-Webster Mice Caused by compound at 1000 mg/kg (i.p.) (cobaltous chloride pretreated animals)dose; 9/10. To be noted: route intraperitoneal. The assay is classed as functional, Mus musculus. In short, it runs like this:
as §5

In assay [15] the test system is Mus musculus. The assay is described as §7. Type of assay: functional. To be noted: route intraperitoneal. In short, it runs like this:
as §8

Regarding `CC(=O)Nc1ccc(O)cc1C`, the ED50 in the assay listed under Mus musculus [1] is 177 mg/kg. Also, the “Hepatic necrosis in survivors” value came out at 0.8 in the assay on Mus musculus [2], 3.4 in assay [4], 1.75 in the assay with Mus musculus [7] and 0 with Mus musculus [15]. Further, the Plasma ALT at 24 h is 690 mU ml-1 in the assay on Mus musculus [3]; 40 mU ml-1 in the assay with Mus musculus [6]; 2110 mU ml-1 with Mus musculus [8]; 3920 mU ml-1 in the assay with Mus musculus [11]; 75 mU ml-1 in the assay on Mus musculus [12]. In addition, the “Survivors at 24 h” value in assay [5] came out at 5; in the assay on Mus musculus [9] it was 8; in the assay with Mus musculus [10] it was 10; in the assay on Mus musculus [13] it was 10; in [14], 9.

The ED50 is the dose at which the effect has come halfway, by size or by number of responders.
